What was measured:
[1] = tested on: K562; assay: Antiproliferative activity against human K562 cells after 72 hrs; type: functional, cell-based; conditions: K562, 72 h
[2] = AUC (0-4 hrs) in BALB/c mouse at 50 mg/kg, po after 4 hrs; type: ADME, organism-based; set-up: time < 4 hr, dose 50 mg/kg, route oral; conditions: plasma
Outline: (§1)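 Mouse 4 h oral exposure screen: oral dose of 50 mg/kg given as a solution in 1:1 propylene glycol:water. Plasma drug levels followed over 4 h, giving AUC(0-4h), peak concentration (Cmax) and the concentration at 4 h.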

[3] = Cmax in BALB/c mouse at 50 mg/kg, po after 4 hrs; type: ADME, organism-based; set-up: dose 50 mg/kg, route oral; conditions: in vivo; outline: as §1
[4] = Plasma concentration in BALB/c mouse at 50 mg/kg, po after 4 hrs; type: ADME, organism-based; set-up: dose 50 mg/kg, route oral; outline: as §1
[5] = tested on: PC-3; assay: cells; conditions: Homo sapiens, PC-3, 72 h
[6] = tested on: MDA-MB-231; assay: cells; conditions: Homo sapiens, MDA-MB-231, 72 h
[7] = tested on: WiDr; assay: cells; conditions: Homo sapiens, 72 h
[8] = (§2) Protein binding in human serum at 10 uM; type: ADME, cell-free; conditions: read-out: PPB (converted)
Outline: (§3)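 Binding to human serum proteins measured at a compound concentration of 10 μM.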

[9] = Cmax in Sprague-Dawley rat at 10 mg/kg, iv; type: ADME, organism-based; set-up: dose 10 mg/kg, route intravenous; conditions: in vivo
Outline: (§4)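 Sprague–Dawley rats each given 10 mg/kg of compound, either intravenously or orally, in separate arms. Pharmacokinetic parameters were reported for each route as means with a variability term in parentheses. These were Cmax, Tmax, AUCtot, t1/2, MRT, and, for the iv dose, Cl and Vss. Oral bioavailability (Fpo) was reported for the oral arm.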

[10] = AUC (total) in Sprague-Dawley rat at 10 mg/kg, iv; type: ADME, organism-based; set-up: dose 10 mg/kg, route intravenous; conditions: plasma
Outline: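 Sprague–Dawley rats; single 10 mg/kg intravenous dose as a solution in citric acid buffer at pH 4.6. Total plasma AUC (μM·h) taken from the pharmacokinetic profile alongside Cmax, t1/2, MRT, clearance and Vss.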

[11] = Mean residence time in Sprague-Dawley rat at 10 mg/kg, iv; type: ADME, organism-based; set-up: dose 10 mg/kg, route intravenous; conditions: in vivo
Outline: (§5)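 Sprague-Dawley rats dosed at 10 mg/kg, either iv or orally, with drug as a solution in citric acid buffer pH 4.6. Parameters derived from plasma levels: Cmax, Tmax, AUCtot, t1/2, MRT, clearance, Vss, and oral bioavailability.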

[12] = Volume of distribution in Sprague-Dawley rat at 10 mg/kg, iv; type: ADME, organism-based; set-up: dose 10 mg/kg, route intravenous; conditions: in vivo, read-out: Vss; outline: as §5
[13] = Cmax in Sprague-Dawley rat at 10 mg/kg, po; type: ADME, organism-based; set-up: dose 10 mg/kg, route oral; conditions: in vivo; outline: as §4
[14] = Tmax in Sprague-Dawley rat at 10 mg/kg, po; type: ADME, organism-based; set-up: dose 10 mg/kg, route oral; conditions: in vivo; outline: as §5
[15] = AUC (total) in Sprague-Dawley rat at 10 mg/kg, po; type: ADME, organism-based; set-up: dose 10 mg/kg, route oral; conditions: plasma
Outline: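 Sprague–Dawley rats; single 10 mg/kg oral dose given as a solution. Total plasma AUC (μM·h) taken from the pharmacokinetic profile alongside Cmax, Tmax, t1/2 and MRT.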

[16] = Mean residence time in Sprague-Dawley rat at 10 mg/kg, po; type: ADME, organism-based; set-up: dose 10 mg/kg, route oral; conditions: in vivo; outline: as §5
[17] = tested on: Rattus norvegicus; assay: Clearance in Sprague-Dawley rat at 10 mg/kg, iv; type: ADME, organism-based; set-up: dose 10 mg/kg, route intravenous; conditions: in vivo; outline: as §5
[18] = tested on: Rattus norvegicus; assay: Oral bioavailability in Sprague-Dawley rat at 10 mg/kg, po; type: ADME, organism-based; conditions: in vivo; outline: as §4
[19] = species on record: Mus musculus; assay: Toxicity in nude mouse; type: organism-based; conditions: in vivo
Outline: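 K562 cells implanted subcutaneously in nude mice and staged to about 300 mg tumors. Oral dosing once daily at 5 or 50 mg/kg on a 5 day on/2 day off schedule for two cycles. Toxicity scored as animal deaths or lack of weight gain.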

[20] = tested on: Serum; assay: as §2; type: ADME, cell-free; conditions: 10 µM; outline: as §3

| IC50 [1] [µM] | AUC(0-t) at 4 h [2] [µM·h] | Cmax [3] [nM] | concentration at 4 h [4] [nM] | IC50 [5] [µM] | IC50 [6] [µM] | IC50 [7] [µM] | fraction unbound at 10 µM [8] | Structure (SMILES) | Cmax [9] [nM] | AUC [10] [µM·h] | MRT [11] [h] | Vd [12] [L/kg] | Cmax [13] [nM] | Tmax [14] [h] | AUC [15] [µM·h] | MRT [16] [h] | clearance [17] [mL/min/kg] | F [18] [%] | Activity [19] | PPB [20] [%] |
| --- | --- | --- | --- | --- | --- | --- | --- | --- | --- | --- | --- | --- | --- | --- | --- | --- | --- | --- | --- | --- |
| < 0.002 | 17 | 9600 | 1900 | 0.082 | 0.17 | 0.27 |  | Cc1cccc(Cl)c1NC(=O)c1cnc(Nc2cc(NCCN3CCOCC3)ncn2)s1 |  |  |  |  |  |  |  |  |  |  |  |  |
| < 0.003 | 1.7 | 960 | 220 | 0.024 | 0.045 | 0.27 |  | Cc1cccc(Cl)c1NC(=O)c1cnc(Nc2cc(N3CCOCC3)ncn2)s1 |  |  |  |  |  |  |  |  |  |  |  |  |
| < 0.002 | 11 | 3100 | 3100 | 0.014 | 0.023 | 0.027 | 0.08 | Cc1nc(NCCCN2CCOCC2)cc(Nc2ncc(C(=O)Nc3c(C)cccc3Cl)s2)n1 |  |  |  |  |  |  |  |  |  |  |  |  |
| < 0.001 | 3.5 | 2500 | 180 | 0.011 | 0.009 | 0.041 |  | Cc1nc(Nc2ncc(C(=O)Nc3c(C)cccc3Cl)s2)cc(N2CCC(CO)CC2)n1 |  |  |  |  |  |  |  |  |  |  |  |  |
| < 0.003 | 0.16 | 67 | 37 | 0.0036 | 0.016 | 0.027 |  | Cc1nc(Nc2ncc(C(=O)Nc3c(C)cccc3Cl)s2)cc(N2CCOCC2)n1 |  |  |  |  |  |  |  |  |  |  |  |  |
| < 0.001 | 3.1 | 2200 | 280 | 0.025 | 0.047 | 0.18 |  | Cc1nc(NCCN2CCOCC2)cc(Nc2ncc(C(=O)Nc3c(C)cccc3Cl)s2)n1 |  |  |  |  |  |  |  |  |  |  |  |  |
| < 0.002 | 13 | 8600 | 1100 | 0.01 | 0.034 | 0.032 |  | Cc1cccc(Cl)c1NC(=O)c1cnc(Nc2cccc(NCCCN3CCOCC3)n2)s1 |  |  |  |  |  |  |  |  |  |  |  |  |
| 0.0016 |  |  |  | 0.067 |  |  |  | Cc1cc(Nc2ncc(C(=O)Nc3c(C)cccc3Cl)s2)nc(C)n1 |  |  |  |  |  |  |  |  |  |  |  |  |
| < 0.003 | 7.2 | 7000 | 300 | 0.013 | 0.0031 | 0.0079 | 0.08 | Cc1cccc(Cl)c1NC(=O)c1cnc(Nc2cccc(NCCO)n2)s1 |  |  |  |  |  |  |  |  |  |  |  |  |
| < 0.004 | 1.5 | 800 | 170 | 0.027 | 0.14 | 0.21 |  | Cc1nc(NCCO)cc(Nc2ncc(C(=O)Nc3c(C)cccc3Cl)s2)n1 |  |  |  |  |  |  |  |  |  |  |  |  |
| < 0.003 | 0.16 | 88 | 33 | 0.0028 | < 0.003 | 0.0041 | 0.01 | Cc1cccc(Cl)c1NC(=O)c1cnc(Nc2cccc(NCCCn3ccnc3)n2)s1 |  |  |  |  |  |  |  |  |  |  |  |  |

| Structure (SMILES) | IC50 [1] [µM] | AUC(0-t) at 4 h [2] [µM·h] | Cmax [3] [nM] | concentration at 4 h [4] [nM] | IC50 [5] [µM] | IC50 [6] [µM] | IC50 [7] [µM] | fraction unbound at 10 µM [8] | Cmax [9] [nM] | AUC [10] [µM·h] | MRT [11] [h] | Vd [12] [L/kg] | Cmax [13] [nM] | Tmax [14] [h] | AUC [15] [µM·h] | MRT [16] [h] | clearance [17] [mL/min/kg] | F [18] [%] | Activity [19] | PPB [20] [%] |
| --- | --- | --- | --- | --- | --- | --- | --- | --- | --- | --- | --- | --- | --- | --- | --- | --- | --- | --- | --- | --- |
| Cc1nc(Nc2ncc(C(=O)Nc3c(C)cccc3Cl)s2)cc(N2CCN(CCO)CC2)n1.O [DASATINIB] | < 0.001 | 4.8 | 2700 | 700 | 0.0094 | 0.012 | 0.052 |  | 13200 | 13.9 | 4.1 | 6.3 | 500 | 2.2 | 3.8 | 6.7 | 26.4 | 27 | Non-toxic | 91 |

Source: ChEMBL document CHEMBL1149291, “Discovery of N-(2-chloro-6-methyl- phenyl)-2-(6-(4-(2-hydroxyethyl)- piperazin-1-yl)-2-methylpyrimidin-4-ylamino)thiazole-5-carboxamide (BMS-354825), a dual Src/Abl kinase inhibitor with potent antitumor activity in preclinical assays” (J Med Chem, 2004)
